{"data": "Published values from different studies", "OPRK1": "Kappa-type opioid receptor (OPRK1, Homo sapiens, UniProt P41145)", "HTR2A": "5-hydroxytryptamine receptor 2A (HTR2A, Homo sapiens, UniProt P28223)", "SIGMAR1": "Sigma non-opioid intracellular receptor 1 (SIGMAR1, Homo sapiens, UniProt Q99720)", "SPHK1": "Sphingosine kinase 1 (SPHK1, Homo sapiens, UniProt Q9NYA1)", "PPO3": "PPO3 (Agaricus bisporus, UniProt C7FF04)", "HRH4": "Histamine H4 receptor (HRH4, Homo sapiens, UniProt Q9H3N8)", "SLC10A1": "Hepatic sodium/bile acid cotransporter (SLC10A1, Homo sapiens, UniProt Q14973)", "note": "Lines come from different studies, so protocols differ. pKi: −log10 of the molar value."}
{"SMILES": "CNC(=O)[C@@]12C[C@@H]1[C@@H](n1cnc3c(NCCCO)nc(C#Cc4ccc(Cl)s4)nc31)[C@H](O)[C@@H]2O", "target": "OPRK1", "assay": "cell-free assay", "pKi": "< 5.00"}
{"SMILES": "CC1Cc2ccccc2N1C(=O)NCCCCN(C)[C@@H]1Cc2cccc3[nH]c(=O)n(c23)C1 (mixture of isomers)", "target": "HTR2A", "assay": "ligand displacement, radioligand", "pKi": 5.51}
{"SMILES": "CCCn1nc(C(=O)N2CCCCC2)c2c1CCC(N1CCN(Cc3ccc(C#N)cc3)CC1)C2 (centres unmarked)", "target": "SIGMAR1", "assay": "ligand displacement, radioligand", "pKi": "< 5.00"}
{"SMILES": "N=C(N)N1CCC[C@H]1c1nc(-c2ccc(CCC3CCCCC3)c(C(F)(F)F)c2)no1", "target": "SPHK1", "assay": "enzyme activity, inhibitor", "pKi": 4.74}
{"SMILES": "CCCCN1CCC(COC(=O)c2ccc(N)c(OCF)c2)CC1", "target": "HTR2A", "assay": "cell-free assay, radioligand", "pKi": "< 5.00"}
{"SMILES": "Cc1ccc(C(C)C)cc1NC(=O)COC(=O)/C=C/c1ccccc1O", "target": "PPO3", "assay": "enzyme activity, inhibitor", "pKi": 5.66}
{"SMILES": "OCCCN1CC[C@@H]2C[C@H]1c1cc(-c3ccc(C(F)(F)F)cc3)ccc12", "target": "HRH4", "assay": "ligand displacement, radioligand", "pKi": 5.26}
{"SMILES": "COc1ccccc1N1CCN(CCCCNC(=O)c2cc3cc(OCCOCCOCCF)ccc3[nH]2)CC1", "target": "SIGMAR1", "assay": "cell-free assay", "pKi": "< 5.00"}
{"SMILES": "CNc1nc(C#Cc2ccc(Cl)s2)nc2c1ncn2[C@@H]1O[C@H](C(=O)OC)[C@@H](O)[C@H]1O", "target": "OPRK1", "assay": "cell-free assay", "pKi": "< 5.00"}
{"SMILES": "CC(C)C(=O)Nc1ccc([N+](=O)[O-])c(C(F)(F)F)c1", "target": "SLC10A1", "assay": "transporter uptake, inhibitor", "pKi": 3.95}
{"SMILES": "Cn1cc(-c2ccncc2)c(-c2ccc(OCc3ccc4ccccc4n3)cc2)n1", "target": "Vesicular acetylcholine transporter (SLC18A3, Homo sapiens, UniProt Q16572)", "assay": "ligand displacement, radioligand", "pKi": "< 6.00"}
{"SMILES": "CN(CCCCNC(=O)c1cc2ccccc2[nH]1)[C@@H]1Cc2cccc3[nH]c(=O)n(c23)C1", "target": "HTR2A", "assay": "ligand displacement, radioligand", "pKi": 5.84}
{"SMILES": "Cc1ccc(C(C)C)cc1NC(=O)COC(=O)/C=C/c1ccccc1", "target": "PPO3", "assay": "enzyme activity, inhibitor", "pKi": 6.08}
{"SMILES": "O[C@@H]1[C@H](O)[C@@H]2C[C@@H]2[C@H]1n1cnc2c(NCCc3ccccc3)nc(C#Cc3ccccc3Cl)nc21", "target": "OPRK1", "assay": "cell-free assay", "pKi": "< 5.00"}
{"SMILES": "CCCn1nc(C(=O)N2CCCCC2)c2c1CCC(NCCNC(=N)N)C2 (centres unmarked)", "target": "SIGMAR1", "assay": "ligand displacement, radioligand", "pKi": "< 5.00"}
{"SMILES": "Cc1ccc(N=Nc2c(N)nc(N)nc2Cl)cc1", "target": "PPO3", "assay": "enzyme activity, inhibitor", "pKi": 5.23}
{"SMILES": "COc1ccc2c(ccn2CCCCN2Cc3cc(OC)c(OC)cc3C2)c1", "target": "SIGMAR1", "assay": "ligand displacement, radioligand", "conditions": "cell membranes", "pKi": 6.72}
{"SMILES": "CNC(=O)[C@@]12C[C@@H]1[C@@H](n1cnc3c(NC4CC4c4ccccc4)nc(C#Cc4ccccc4)nc31)[C@H](O)[C@@H]2O (mixture of isomers)", "target": "OPRK1", "assay": "cell-free assay", "pKi": "< 5.00"}
{"SMILES": "Nc1nc(N)c(N=Nc2ccc([N+](=O)[O-])cc2)c(Cl)n1", "target": "PPO3", "assay": "enzyme activity, inhibitor", "pKi": 5.18}
{"SMILES": "CCCn1nc(C(=O)N2CCCCC2)c2c1CCC(NCCc1ccncc1)C2 (centres unmarked)", "target": "SIGMAR1", "assay": "ligand displacement, radioligand", "pKi": "< 5.00"}
{"SMILES": "CCOC(=O)[C@H](CCSC)NC(=O)c1ccc(C2CC2)c(Cc2ccc(F)cc2)n1", "target": "Cannabinoid receptor 1 (CNR1, Homo sapiens, UniProt P21554)", "assay": "ligand displacement, radioligand", "conditions": "cell membranes", "pKi": 7.15}
{"SMILES": "CNc1nc(C#Cc2ccccc2)nc2c1ncn2[C@H]1[C@H](O)[C@H](O)[C@@H]2C[C@@H]21", "target": "OPRK1", "assay": "cell-free assay", "pKi": "< 5.00"}
{"SMILES": "Nc1nc(N)c(N=Nc2ccccc2[N+](=O)[O-])c(N)n1", "target": "PPO3", "assay": "enzyme activity, inhibitor", "pKi": 5.25}
{"SMILES": "Cc1nc2n(c(=O)c1CCNCCc1c[nH]c3cc(F)ccc13)CCCC2", "target": "HTR2A", "assay": "ligand displacement, radioligand", "conditions": "cell membranes", "pKi": 5.71}
{"SMILES": "CCCc1ccc(CCc2ccc(-c3noc([C@@H]4CCCN4C(=N)N)n3)cc2C(F)(F)F)cc1", "target": "SPHK1", "assay": "enzyme activity, inhibitor", "pKi": 4.77}
{"SMILES": "CC(=O)Nc1ccc(N=Nc2c(N)nc(N)nc2N)cc1", "target": "PPO3", "assay": "enzyme activity, inhibitor", "pKi": 5.30}
{"SMILES": "CNC(=O)[C@@]12C[C@@H]1[C@@H](n1cnc3c(NCc4cccc(Cl)c4)nc(C#Cc4ccccc4Cl)nc31)[C@H](O)[C@@H]2O", "target": "OPRK1", "assay": "cell-free assay", "pKi": "< 5.00"}
{"SMILES": "COc1ccc(N=Nc2c(N)nc(N)nc2Cl)cc1", "target": "PPO3", "assay": "enzyme activity, inhibitor", "pKi": 5.15}
{"SMILES": "O[C@@H]1[C@H](O)[C@@H]2C[C@@H]2[C@H]1n1cnc2c(NCc3cccc(Cl)c3)nc(C#Cc3ccc(F)c(F)c3)nc21", "target": "OPRK1", "assay": "cell-free assay", "pKi": "< 5.00"}
{"SMILES": "CCCn1nc(C(=O)N2CCCCC2)c2c1CCC(N(C)Cc1ccc(F)cc1)C2 (centres unmarked)", "target": "SIGMAR1", "assay": "ligand displacement, radioligand", "pKi": "< 5.00"}
{"SMILES": "O=C1NC(c2ccccc2)(c2ccccc2)C(=O)N1CCCN1CCCCC1", "target": "HRH4", "assay": "ligand displacement, radioligand", "conditions": "cell membranes", "pKi": "< 5.00"}
{"SMILES": "CCCn1nc(C(=O)N2CCCCC2)c2c1CCC(NCc1ccc(S(N)(=O)=O)cc1)C2 (centres unmarked)", "target": "SIGMAR1", "assay": "ligand displacement, radioligand", "pKi": "< 5.00"}
{"SMILES": "CCCNc1nc(C#Cc2ccc(Cl)s2)nc2c1ncn2[C@H]1[C@H](O)[C@H](O)[C@]2(C(=O)NC)C[C@H]12", "target": "OPRK1", "assay": "cell-free assay", "pKi": "< 5.00"}
{"SMILES": "O=C1c2ccccc2CCN1CCCCN1CCN(c2cccc(Cl)c2Cl)CC1", "target": "HTR2A", "assay": "ligand displacement, radioligand", "pKi": 7.41}
{"SMILES": "Cc1ccc(CN(C)CC(=O)N2CCCN(Cc3ccc(Cl)cc3)CC2)c(Cl)c1", "target": "OPRK1", "assay": "cell-free assay", "pKi": 5.12}
{"SMILES": "CCCn1nc(C(=O)N2CCCCC2)c2c1CCC(N1CCC(c3ccncc3)CC1)C2 (centres unmarked)", "target": "SIGMAR1", "assay": "ligand displacement, radioligand", "pKi": "< 5.00"}
{"SMILES": "CCCc1nc2c(C)cc(-c3nc4ccccc4n3C)cc2n1Cc1ccc(-c2ccccc2C(=O)O)cc1", "target": "SLC10A1", "assay": "transporter uptake, inhibitor", "pKi": 4.22}
{"SMILES": "Cc1nc2n(c(=O)c1CCN)CCCC2", "target": "HTR2A", "assay": "ligand displacement, radioligand", "conditions": "cell membranes", "pKi": "< 5.00"}
{"SMILES": "CC[C@H](C)[C@H](NC(=O)[C@H](CCC(=O)O)NC(=O)[C@H](CC(=O)O)NC(=O)CNC(=O)[C@H](CC(C)C)NC(=O)[C@H](CCCNC(=N)N)NC(=O)[C@H](CCCNC(=N)N)NC(=O)[C@H](CC(C)C)NC(=O)CNC(=O)[C@H](CCC(N)=O)NC(=O)[C@@H](NC(=O)[C@H](CCSC)NC(=O)[C@H](Cc1c[nH]c2ccccc12)NC(=O)[C@@H](NC(=O)[C@H](CCC(=O)O)NC(=O)[C@@H]1CCCN1C(=O)[C@H](CCCNC(=N)N)NC(C)=O)[C@@H](C)CC)[C@@H](C)O)C(=O)N[C@@H](CC(N)=O)C(=O)N[C@@H](C)C(=O)N[C@@H](Cc1ccc(O)cc1)C(=O)N[C@@H](Cc1ccc(O)cc1)C(=O)N[C@@H](C)C(=O)N[C@@H](CCCNC(=N)N)C(N)=O", "target": "Bcl-2-like protein 1 (BCL2L1, Homo sapiens, UniProt Q07817)", "assay": "ligand displacement, FP", "pKi": 5.62}
{"SMILES": "CCCn1nc(C(=O)N(C)C)c2c1CCC(NCc1ccc(OC)cc1OC)C2 (centres unmarked)", "target": "SIGMAR1", "assay": "ligand displacement, radioligand", "pKi": "< 5.00"}
{"SMILES": "Cc1nc[nH]c(=O)c1CCN1CCC(c2noc3cc(F)ccc23)CC1", "target": "HTR2A", "assay": "ligand displacement, radioligand", "conditions": "cell membranes", "pKi": 8.73}
